High-throughput results (PubChem)
Rows were chosen to be rich in hits. Some 2.3% of all compounds tested hit in one or more screens of this group.
Fam108B inh: mouse Fam108B serine hydrolase inhibitors, primary screen, counter-screen for RBBP9 inhibitor project, biochemical, fluorescence polarization | inhibition, % at 9.51 µM | hit rate 0.33% among 300,000 | recombinant Fam108B, FP-Rh probe fluorescence polarization;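 active = inhibition above the screen mean inhibition plus 3 SD, computed separately per campaign, cut at about 18% in these data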;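 note: inhibitors lower polarization as less probe binds the enzyme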
PRMT1 FP inh: PRMT1 methyltransferase inhibitors, primary screen, biochemical, fluorescence polarization; recombinant PRMT1, activity-based probe fluorescence polarization; inhibition, % at 2.79 µM; hit rate 1.3% among 370,000; Protein arginine N-methyltransferase 1 (Homo sapiens), Q99873;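 active = inhibition above about 21% made by adding two undisclosed values, limit read from the data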
Target sequence (Q99873 whole entry, looked up): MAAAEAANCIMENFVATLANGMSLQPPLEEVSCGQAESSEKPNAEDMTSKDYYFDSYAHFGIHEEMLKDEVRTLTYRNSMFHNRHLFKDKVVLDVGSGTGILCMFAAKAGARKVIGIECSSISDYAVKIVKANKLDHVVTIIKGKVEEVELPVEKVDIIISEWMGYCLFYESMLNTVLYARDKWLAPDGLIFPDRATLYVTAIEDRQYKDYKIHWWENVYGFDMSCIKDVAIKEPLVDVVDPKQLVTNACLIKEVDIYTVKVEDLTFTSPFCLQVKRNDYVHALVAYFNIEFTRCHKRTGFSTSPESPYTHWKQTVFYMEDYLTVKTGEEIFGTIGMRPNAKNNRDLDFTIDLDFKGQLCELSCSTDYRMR
PAD4 inh: human PAD4 inhibitors, primary screen, biochemical, fluorescence polarization, 1536-well format. Protein-arginine deiminase type-4 (Homo sapiens), Q9UM07. recombinant PAD4, RCA probe fluorescence polarization. inhibition, % at 6.36 µM. hit rate 0.41% among 330,000. AID 485272, 2010;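 active = percent inhibition above a cutoff equal to the mean of all tested compounds plus 3 SD, cut at about 15% in these data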;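 note: 0% = PAD4 with RCA probe and DMSO and 100% = probe without PAD4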
GSTO1 counter: inhibitors of recombinant GSTO1, primary screen, counter-screen for RBBP9 inhibitor project, biochemical, fluorescence polarization; inhibition, % at 5.96 µM; activity-based probe fluorescence polarization; hit rate 1.1% among 300,000; Glutathione S-transferase omega-1 (Homo sapiens), P78417; AID 1974, 2009;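 active = inhibition above the campaign mean inhibition plus 3 SD, cut at about 35% in these data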;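 note: 0% = GSTO1-1 with DMSO and 100% = wells lacking GSTO1-1 enzyme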
Target sequence (P78417 whole entry, looked up): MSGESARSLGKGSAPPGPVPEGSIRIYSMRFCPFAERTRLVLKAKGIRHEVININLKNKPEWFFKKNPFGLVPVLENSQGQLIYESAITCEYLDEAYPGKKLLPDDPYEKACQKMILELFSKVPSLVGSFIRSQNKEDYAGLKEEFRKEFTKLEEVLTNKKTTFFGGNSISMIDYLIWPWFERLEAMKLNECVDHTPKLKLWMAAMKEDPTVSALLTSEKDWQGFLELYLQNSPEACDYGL
PME-1 primary: PME-1 inhibitors via competitive probe labeling, primary screen, biochemical, fluorescence polarization, FP-Rh probe, HTS | inhibition, % at 5.9 µM | AID 2130, 2009 | hit rate 0.53% among 320,000 | recombinant PME-1 | Protein phosphatase methylesterase 1 (Homo sapiens), Q9Y570;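 active = inhibition above the campaign mean of all compounds plus 3 SD, cut at about 26% in these data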;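 note: competitive labeling of PME-1 active site by serine hydrolase directed probe; 0% = PME-1 with DMSO and 100% = wells lacking PME-1 enzyme; inhibitors block probe labeling so polarization falls and inhibition rises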
RBBP9 inhibitor: human RBBP9 inhibitors, primary screen, biochemical, fluorescence polarization, FP-Rh probe, HTS; inhibition, % at 7.94 µM; hit rate 0.2% among 220,000; AID 1515, 2009; Serine hydrolase RBBP9 (Homo sapiens), O75884; recombinant RBBP9;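 active = inhibition above the campaign mean of all tested compounds plus 3 SD, cut at about 14% in these data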;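 note: plate controls were DMSO wells with RBBP9 for no effect and wells lacking RBBP9 protein for full effect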
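Controls: DMSO-treated enzyme wells and wells lacking RBBP9 | Material: RBBP9 protein | Technique: Fluorescence polarization | Replication: Single well per compound, no replicates | Buffer or medium: Tris-NaCl-Pluronic buffer, pH 8.0 | Timing: 30 min compound preincubation, 45 min probe labeling, 25 °C | Read-out basis: Percent inhibition from mP, scaled between DMSO and no-protein wells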
PRMT1 confirm: PRMT1 methyltransferase inhibitors, confirmation, biochemical, fluorescence polarization, triplicate; hit rate 42% among 3,300; inhibition, % at 2.79 µM; shares compounds with PRMT1 FP inh; recombinant His-PRMT1, activity-based probe fluorescence polarization;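 active = mean inhibition across replicates above the hit cutoff derived for the earlier primary screen, cut at about 22% in these data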
Starred values were filed as active, the others as inactive; / = no result given.

SMILES	Fam108B inh	PRMT1 FP inh	PAD4 inh	GSTO1 counter	PME-1 primary	RBBP9 inhibitor	PRMT1 confirm
CCCCc1c(O)nc(SCC(=O)c2ccccc2)n(-c2ccccc2C)c1=O	-2	17	2	5	3	0	/
CCCC[n+]1c(C)sc2cc(OC)ccc21	7	30*	14	1	-7	-6	6
Nc1nc2nccc(-c3cccnc3)n2n1	2	-1	-2	-2	-3	-5	/
O=C(O)[C@H]1CCCC[C@H]1C(=O)Nc1ccc(Nc2ccccc2)cc1	4	12	12	8	-5	0	/
CC1=NN(C(N)=S)C(=O)C1N=Nc1ccccc1C(=O)O (stereo not drawn)	-1	2	-2	4	-2	/	/
Oc1ccc(N=Nc2ccccc2)o1	1	35*	0	-2	1	/	49*
O=C(O)c1ccc(-n2nnc3ccccc32)c([N+](=O)[O-])c1	-2	-1	0	-2	0	/	/
Cc1ccc(NC(=O)CN2C(=O)N/C(=C/c3ccc(C)o3)C2=O)cc1	-2	76*	-6	5	1	-4	16
Cc1ccc(/C=C/C(=O)OCC(=O)N(C)c2c(N)n(Cc3ccccc3)c(=O)[nH]c2=O)o1	/	44*	/	/	/	/	-1
CC(=O)OCC1=C(C(=O)O)N2C(=O)C(NC(=O)c3ccc(COc4c(C)cccc4Cl)o3)C2SC1 (stereo not drawn)	-5	47*	-5	-6	-5	-4	18
COC(=O)[C@@H](NC(=O)NCc1ccccc1F)C(C)C	-1	2	-6	-5	-2	-9	/
CCNC(=O)N1C(CC(=O)OCC)C(=O)NC2CCCCC21 (stereo not drawn)	1	3	0	-7	-2	-4	/
CCCN(CCC)C1CC(=O)N(Cc2ccccc2)C1=O (stereo not drawn)	0	76*	2	-5	0	-11	24*
C#CCN1C(=O)S/C(=C\c2cc3c(cc2OC)OCO3)C1=O	-1	-1	1	-1	0	/	/
CCC(/C=C1\Oc2ccc(OC)cc2N1C)=C\c1sc2ccccc2[n+]1CCCS(=O)(=O)[O-]	/	49*	/	/	/	/	10
Cc1ccc(C)c(N(C)S(=O)(=O)c2ccc3[nH]cc(C(=O)NCCN4CCOCC4)c(=O)c3c2)c1	1	-2	-3	-13	-3	-4	/
CCC1CCCCN1S(=O)(=O)c1ccc(NC(=O)c2nc(S(C)(=O)=O)ncc2Cl)cc1 (stereo not drawn)	15	50*	-3	-46	9	/	47*
CCS(=O)(=O)c1ncc(Cl)c(C(=O)Nc2ccc(S(=O)(=O)N3CCCC(C)C3)cc2)n1 (stereo not drawn)	-28	4	-3	-104	-47	/	/
Cc1ccc(N2C(=O)CC(Sc3ncn[nH]3)C2=O)cc1C (stereo not drawn)	-1	61*	-1	2	-5	-16	44*
Cc1ccc(-c2nc3s/c(=C\c4ccco4)c(=O)n3n2)cc1	7	28*	-5	-2	-13	-10	1
CC(=O)OCC1=C(C(=O)O)N2C(=O)[C@@H](NC(=O)Cc3ccccc3)[C@H]2SC1	/	27*	/	/	/	/	11
O=C1CCC(=O)c2ccc3c4c(ccc1c24)CC3	/	27*	/	/	/	/	6
COc1ccccc1C1C2=C(N=c3s/c(=C/c4cccc(OCC(=O)O)c4)c(=O)n31)c1ccccc1CC2 (stereo not drawn)	-10	56*	6	-15	2	-15	22*
CCOC(=O)CNC(=O)CSc1nc(Cc2cccs2)nc2ccccc12	-6	27*	1	6	1	-6	22*
N#Cc1sc2nc(C3CC3)cc(-c3ccccc3)c2c1N	0	0	7	-3	2	-5	/
SMILES	Fam108B inh	PRMT1 FP inh	PAD4 inh	GSTO1 counter	PME-1 primary	RBBP9 inhibitor	PRMT1 confirm
Cc1cc(C(=O)O[C@H]2[C@H](Cc3ccccc3)NS(=O)(=O)[C@H]3C[C@@H]4C=C[C@]23O4)ccc1[N+](=O)[O-]	/	-2	0	/	7	/	/
NC(=N\N=Cc1ccccc1)/C(N)=N/N=Cc1ccccc1	/	2	/	/	/	/	/
COC(=O)c1ccc(OC(=O)c2cccs2)cc1	2	-1	3	1	8	0	/
Cc1ccc2occ(C3NC(C(=O)O)CS3)c(=O)c2c1 (stereo not drawn)	-2	-2	-9	29	-6	-3	/
COc1ccc(OC)c(NC(=O)CCN2CC(C)OC(C)C2)c1 (stereo not drawn)	0	-2	-3	1	-2	-3	/
CC(=O)Nc1ccc(C2=NNC(=Nc3ccc(S(=O)(=O)N4CCOCC4)cc3)SC2)cc1	7	60*	6	-19	6	12	86*
CN(C)C(=O)NCc1ccc(S(N)(=O)=O)cc1	4	-1	3	10	-5	-2	/
CCC1Oc2ccc(C)cc2N(CC(=O)N(Cc2ccc(C)o2)C2CCCC2)C1=O (stereo not drawn)	6	47*	4	0	-1	-10	38*
COc1ccc(S(=O)(=O)N/N=C(/C)c2ccco2)cc1	-2	0	0	-1	-4	/	/
O=C(CCN1CCCC1Cc1ccccc1)c1ccc2c(c1)OCCO2 (stereo not drawn)	0	37*	3	-8	5	-6	40*
O=C(Nc1ccncc1)C1COc2ccccc2O1 (stereo not drawn)	0	0	2	2	0	-16	/
Cc1nc2c([nH]1)C1(CCN(Cc3ccccc3)CC1)C(C#N)=C(N)O2	1	42*	1	2	19	-10	2
CCCCC(=O)Nc1nc2c(OC)ccc(OC)c2s1	0	-3	-1	-1	-4	-8	/
Cc1cc(C)n2c(Nc3ccc4c(c3)OCCO4)c(-c3ccc(C)o3)nc2n1	0	31*	-1	3	-5	-1	3
C[n+]1ccccc1C1CCCC/C1=N\NC(N)=S (stereo not drawn)	-1	0	-3	7	0	-7	/
CSS(=O)(=O)c1cccc2cccnc12	1	92*	-1	5	1	-7	96*
CC(C)(C)OC(=O)NCCc1nnc(SCC(=O)Nc2cccc(Cl)c2)o1	-3	-1	-2	3	-11	3	/
Cc1ccc(C)c2[nH]c(=O)c(CN(Cc3ccc4c(c3)OCO4)Cc3nnnn3Cc3ccco3)cc12	-5	28*	2	6	-1	-6	-4
C/C(=N\Nc1cccc(C(=O)O)c1)c1ccc(Cl)s1	5	42*	-5	12	0	7	10
O=C(CN1CC[n+]2c(-c3ccccc3)csc21)c1ccc(Br)cc1	1	49*	13	-5	0	1	55*
N#CC1=C(N)Oc2n[nH]c(-c3ccccc3)c2C1c1cccc(OC(=O)N2CCOCC2)c1 (stereo not drawn)	-3	2	-9	31	-1	0	/
O=S(=O)(NCCCCNS(=O)(=O)c1c(F)cccc1F)c1ccc2c(c1)OCCO2	/	-4	-12	/	5	/	/
